# From ChEMBL document CHEMBL1799922, “Synthesis and antimycobacterial activity of prodrugs of indeno[2,1-c]quinoline derivatives” (Eur J Med Chem, 2011)
# The source made the active and inactive calls. The rule behind the calls is not given here.
# Key:
# [1] = tested on: Mycobacterium tuberculosis; assay: Antimicrobial activity against Mycobacterium tuberculosis H37Rv ATCC 27294 after 16 to 24 hrs by microplate alamar blue assay; assay type: functional
# Summary of the method: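 M. tuberculosis H37Rv inoculum 2×10^5 cfu/mL (100 µL) added to twofold dilutions in Middlebrook 7H12 medium; final test range 128 µM to 0.5 µM from 12.8 mM DMSO stocks. Incubated 37 °C; day 7 Tween 80 plus Alamar Blue added, further 16-24 h at 37 °C. Fluorescence ex 530/em 590 nm; MIC = lowest concentration giving >90% fluorescence reduction versus replicate bacteria-only controls. Rifampin, isoniazid controls.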
# [2] = Cytotoxicity against human U937 cells assessed as cell viability at 1.25 ug/ml after 72 hrs by MTT assay; assay type: cell-based, U-937; settings: read-out: Activity
# Summary of the method: (§1)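 U937 human monocytic cells plated at 1 × 10^5 cells/mL and allowed to adhere for 1 h at 37 °C in 5% CO2. Non-adherent cells were washed off with RPMI 1640. Adherent cells were exposed to compound in triplicate, with medium alone as the live control and 3% Tween 20 as the dead control. MTT (5 mg/mL in PBS) was then added for 3 h at 37 °C. Formazan was dissolved in 0.4 M HCl/isopropanol and absorbance read at 600 nm. Results are expressed as % cell viability.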
# [3] = Cytotoxicity against human U937 cells assessed as cell viability at 5 ug/ml after 72 hrs by MTT assay; assay type: cell-based, U-937; settings: read-out: Activity; summary of the method: as §1
# [4] = Cytotoxicity against human U937 cells assessed as cell viability at 10 ug/ml after 72 hrs by MTT assay; assay type: cell-based, U-937; settings: read-out: Activity; summary of the method: as §1
# [5] = Cytotoxicity against human U937 cells assessed as cell viability at 20 ug/ml after 72 hrs by MTT assay; assay type: cell-based, U-937; settings: read-out: Activity; summary of the method: as §1
# Serum = assay: Stability of the compound in 80% human blood serum assessed as hydrolysis to 2-bromo-6-(1H-imidazol-1-yl)-7H-indeno[2,1-c]quinolin-7-one oxime at 1 mg after 24 hrs at 37 degC by LC-MS analysis; assay type: ADME, cell-free; set-up: scale not given: the % may be the effect or the level left
# Summary of the method: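 Enzymatic hydrolysis: 1 mg prodrug dissolved in 1 mL ethanol, then 200 µL preheated human blood serum diluted to 80% with 0.16 M phosphate buffer (pH 7.4) was added. Samples were kept at 37 °C (24 h) and centrifuged 10 min at 10,000 rpm. Remaining prodrug in the supernatant was monitored by TLC and LC-MS. t1/2 is the time to 50% hydrolysis.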
# [6] = Stability of the compound in 10% aqueous ammonia buffer at pH 8 assessed as hydrolysis to 2-bromo-6-(1H-imidazol-1-yl)-7H-indeno[2,1-c]quinolin-7-one oxime at 1 mg at 37 degC by LC-MS analysis; assay type: physicochemical; set-up: scale not given: the % may be the effect or the level left
# Summary of the method: (§2)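 Chemical hydrolysis: 1 mg prodrug dissolved in 1 mL of 10% aqueous ammonia in methanol (pH 8) and held in a thermostatted water bath at 37 °C, up to 24 h. Conversion to the parent oxime was followed by TLC and LC-MS. t1/2 is the time to 50% hydrolysis.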
# [7] = Half life in 10% aqueous ammonia buffer at pH 8 assessed as hydrolysis to 2-bromo-6-(1H-imidazol-1-yl)-7H-indeno[2,1-c]quinolin-7-one oxime at 37 degC by LC-MS analysis; assay type: physicochemical; summary of the method: as §2
# [8] = Octanol-water partition coefficient, log P of the compound at pH 7.4 at room temperature by UV spectrophotometric analysis; assay type: physicochemical
# Summary of the method: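 Shake-flask method at room temperature: 1-octanol and phosphate buffer (pH 7.4) were pre-saturated by shaking for 24 h. Compound at 10^-4 M in equal volumes of both phases was shaken vigorously for 1 h, left to stand 15 min, then centrifuged 10 min at 10,000 rpm. UV absorbance of each phase was read at 280 nm against blanks, and P was taken as the octanol/water absorbance ratio.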
# [9] = Selectivity index, ratio CC50 for human U937 cells to MIC for Mycobacterium tuberculosis H37Rv ATCC 27294; assay type: functional, U-937
SMILES,MIC [1],"viability at 72 h, 1.25 ug/ml [2]","viability at 72 h, 5 ug/ml [3]","viability at 72 h, 10 ug/ml [4]","viability at 72 h, 20 ug/ml [5]",Activity (Serum),Activity [6],half-life [7],logD [8],Selectivity Index [9]
CCCCCCCCCCCCCC(=O)OC1(C)c2ccccc2-c2c1c(-n1ccnc1)nc1ccc(Br)cc21 (stereo unspecified),inactive,–,–,–,–,–,–,–,–,–
CCCCCC(=O)OC1(C)c2ccccc2-c2c1c(-n1ccnc1)nc1ccc(Br)cc21 (stereo unspecified),1.6 µg/mL,85%,77%,54%,15%,Not Active,90%,288 h,1.4,6.1
CCCCCC(=O)O/N=C1\c2ccccc2-c2c1c(N1CCN(c3ccccn3)CC1)nc1ccc(Br)cc21,3.16 µg/mL,96%,86%,85%,87%,5%,95%,576 h,2.1,>13
CC(C)(C)OC(=O)N1CCC[C@H]1C(=O)O/N=C1\c2ccccc2-c2c1c(N1CCN(c3ccccn3)CC1)nc1ccc(Br)cc21,1.53 µg/mL,86%,75%,61%,69%,13%,95%,24 h,2.3,>26
CCCCCCCCCCCC(=O)O/N=C1\c2ccccc2-c2c1c(N1CCN(c3ccccn3)CC1)nc1ccc(Br)cc21,inactive,–,–,–,–,–,–,–,–,–
CC(=O)O/N=C1\c2ccccc2-c2c1c(N1CCN(c3ccccn3)CC1)nc1ccc(Br)cc21,inactive,–,–,–,–,–,–,–,–,–
CC(=O)OC1(C)c2ccccc2-c2c1c(-n1ccnc1)nc1ccc(Br)cc21 (stereo unspecified),1.88 µg/mL,94%,90%,63%,35%,Not Active,90%,240 h,2.7,7.5
CCCC(=O)O/N=C1\c2ccccc2-c2c1c(N1CCN(c3ccccn3)CC1)nc1ccc(Br)cc21,inactive,–,–,–,–,–,–,–,–,–
O=C(CNC(=O)OCC1c2ccccc2-c2ccccc21)O/N=C1\c2ccccc2-c2c1c(N1CCN(c3ccccn3)CC1)nc1ccc(Br)cc21,6 µg/mL,68%,–,73%,–,29%,90%,36 h,1.4,–
COc1nc2ccc(Br)cc2cc1[C@@H](c1ccccc1)[C@@](O)(CCN(C)C)c1cccc2ccccc12 [BEDAQUILINE],0.06 µg/mL,–,–,–,–,–,–,–,–,–
CCCCC(=O)O/N=C1\c2ccccc2-c2c1c(N1CCN(c3ccccn3)CC1)nc1ccc(Br)cc21,inactive,–,–,–,–,–,–,–,–,–
CCCCCCCCCCCCCCC(=O)O/N=C1\c2ccccc2-c2c1c(N1CCN(c3ccccn3)CC1)nc1ccc(Br)cc21,inactive,–,–,–,–,–,–,–,–,–
CCCCCCC(=O)OC1(C)c2ccccc2-c2c1c(-n1ccnc1)nc1ccc(Br)cc21 (stereo unspecified),0.42 µg/mL,85%,83%,68%,54%,Not Active,86%,312 h,1.7,40.2
CN(C)C(=O)O/N=C1\c2ccccc2-c2c1c(N1CCN(c3ccccn3)CC1)nc1ccc(Br)cc21,1.56 µg/mL,100%,100%,68%,47%,Not Active,Not Active,–,2.3,88
O/N=C1\c2ccccc2-c2c1c(-n1ccnc1)nc1ccc(Br)cc21,< 0.39 µg/mL,100%,91%,77%,77%,–,–,–,0.2,>5
CCC(=O)O/N=C1\c2ccccc2-c2c1c(N1CCN(c3ccccn3)CC1)nc1ccc(Br)cc21,3.13 µg/mL,83%,88%,81%,83%,13%,95%,144 h,2.7,>13
CCCC(=O)OC1(C)c2ccccc2-c2c1c(-n1ccnc1)nc1ccc(Br)cc21 (stereo unspecified),inactive,–,–,–,–,–,–,–,–,–
